Screening data: PubChem, Broad Institute
Most compounds without a hit are left out; they make up all but 2.2% or so of the library.
Statin myotox sup: protects C2C12 myotubes from simvastatin toxicity; ATP luminescence, 48 h; scaled: DMSO 0, geranylgeraniol control 100; rescue of ATP level, % at 7.49 µM; 0.78% of 330,000 active;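 active = mean ATP rescue above about 67%, or every replicate alone reaching that limit, limit read from the data, passing the limit was not always enough; inconclusive = no clear call, values can overlap the other calls; inactive = mean under the limit and some replicate under it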;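 note: myotubes were challenged with 10 µM simvastatin during compound exposure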
E-sel inducer: E-selectin induction on HUVECs. HUVEC E-selectin immunofluorescence imaging; normalized: neutral wells 0, TNF-alpha wells 100. P16581. activation, % at 7.58 µM. 0.37% of 260,000 active;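 active = mean E-selectin-positive cell signal at least 10% of the positive control, reached in at least 60% of replicates, without over 20% cell loss; inconclusive = no rule given, readout overlaps actives, possibly toxicity-flagged; inactive = the rest, including those meeting only one limit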
Target sequence (P16581 whole entry, looked up): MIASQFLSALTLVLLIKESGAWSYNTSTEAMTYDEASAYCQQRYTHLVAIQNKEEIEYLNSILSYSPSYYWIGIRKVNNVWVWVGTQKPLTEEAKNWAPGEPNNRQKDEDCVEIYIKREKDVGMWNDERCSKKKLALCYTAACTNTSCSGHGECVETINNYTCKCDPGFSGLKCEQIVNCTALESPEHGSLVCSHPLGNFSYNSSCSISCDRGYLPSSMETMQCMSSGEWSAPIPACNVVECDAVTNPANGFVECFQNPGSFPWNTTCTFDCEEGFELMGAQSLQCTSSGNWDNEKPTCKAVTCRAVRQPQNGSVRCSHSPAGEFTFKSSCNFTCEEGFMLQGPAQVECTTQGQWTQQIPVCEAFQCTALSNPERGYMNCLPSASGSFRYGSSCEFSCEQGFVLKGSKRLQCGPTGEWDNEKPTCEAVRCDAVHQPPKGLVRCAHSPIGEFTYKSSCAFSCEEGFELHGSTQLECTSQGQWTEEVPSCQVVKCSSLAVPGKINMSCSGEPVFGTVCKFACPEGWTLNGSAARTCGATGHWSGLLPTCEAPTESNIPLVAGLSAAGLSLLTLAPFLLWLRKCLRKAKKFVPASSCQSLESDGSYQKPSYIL
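Material: HUVEC primary endothelial cells; Amount: 3,000 cells per well; Dosing: single concentration; Medium: EGM-2 growth medium on 0.1% gelatin-coated wells; Read-out basis: percent E-selectin-positive cells; Signal: immunofluorescence imaging; Control set: TNF-alpha, DMSO.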
DENV2 CPE rescue: protects cells from dengue virus 2 cytopathic effect | DENV2-infected cells, cytopathic effect rescue, plate reader | CPE inhibition, % at 9.99 µM | 1.7% of 350,000 active; in the data active = CPE inhibition above about 20%, passing the limit was not always enough; inconclusive = no clear call, values can overlap the other calls; tested in BHK-21 cells;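 note: 0% = median of neutral control wells and 100% = median of positive control wells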
Numbers without * were called inactive; u = inconclusive; x = not tested or not shown.

SMILES	Statin myotox sup	E-sel inducer	DENV2 CPE rescue
CNC[C@H]1Oc2ccc(NC(=O)CCN3CCOCC3)cc2C(=O)N([C@@H](C)CO)C[C@@H]1C	-17	0	x
C[C@@H]1CN([C@@H](C)CO)C(=O)c2cccc(NC(=O)Nc3ccc(F)cc3)c2O[C@@H]1CN(C)Cc1ccncc1	-7	65*	9
Cc1nnc2n(C)c(=O)c3c4c(sc3n12)COC(C)(C)C4	x	5	2
C[C@@H]1CN([C@@H](C)CO)C(=O)c2cc(NC(=O)NC3CCCCC3)ccc2O[C@@H](C)CCCCO[C@H]1CN(C)C(=O)Nc1ccccc1	x	x	4
O=C(c1cccc(F)c1)N1CC[C@H]2[C@H](CO)Nc3ccc(-c4ccccc4)cc3[C@H]21	x	1	-4
OC[C@@H]1[C@H]2c3ccccc3OC1(CO)N=C1SCc3ccccc3CN12	x	x	2
COCc1cccc(-c2csc(C(N)c3ccc(F)c(F)c3)n2)c1 (configuration not stated)	2	0	21*
COc1ccc(NC(=O)Nc2ccc3c(c2)CC(=O)N([C@@H](C)CO)C[C@@H](C)[C@H](CN(C)C(=O)Nc2cccc4ccccc24)O3)cc1	78*	0	11
CN1C(=O)c2cc(NC(=O)Cc3cccs3)ccc2OC[C@@H]2O[C@H](CC(=O)NCCc3ccncc3)CC[C@@H]21	-10	0	1
Cc1cc(F)ccc1-c1cc(C(=O)NCc2ccco2)[nH]n1	2	1	57*
Cc1noc(C)c1NC(=O)N(C)C[C@@H]1Oc2ccc(NS(=O)(=O)c3ccc(F)cc3)cc2C(=O)N([C@H](C)CO)C[C@H]1C	11	0	-3
C[C@@H]1CN([C@H](C)CO)C(=O)c2cc(NS(=O)(=O)c3ccc(F)cc3)ccc2O[C@H]1CN(C)Cc1ccc(-c2ccccc2)cc1	8	0	30*
CCC(=O)N1CC2(C1)[C@H](c1ccccc1)[C@H](CO)N2CC1CCOCC1	x	0	70*
CN(C)CCCNC(=O)C[C@H]1C=C[C@@H](NS(=O)(=O)c2ccccc2)[C@H](CO)O1	-15	1	18
COc1ccc(NC(=O)Nc2cccc3c2O[C@H](CN(C)S(=O)(=O)c2ccc(C)cc2)[C@@H](C)CN([C@@H](C)CO)C3=O)cc1	-24	-2	-4
O=C(O)C1CCC(=O)N(C2CCCCC2)C1c1ccccc1Cl (configuration not stated)	6	0	14
Cc1cccc(CC(=O)Nc2sc(C(C)C)cc2C(=O)N2CCOCC2)c1	-9	67*	-1
CCCN(C)C[C@@H]1Oc2ncc(Br)cc2C(=O)N([C@H](C)CO)C[C@H]1C	-2	0	-6
COc1ccc(S(=O)(=O)Nc2cccc3c2O[C@H](CN(C)S(C)(=O)=O)[C@H](C)CN([C@@H](C)CO)C3=O)cc1	x	-3	u
COc1ccc(S(=O)(=O)N(C)C[C@H]2OCc3cnnn3CCCC(=O)N([C@H](C)CO)C[C@@H]2C)cc1	-9	0	6
CO[C@H]1CN(C)C(=O)c2ccc(NS(=O)(=O)c3cccc(Cl)c3)cc2OC[C@@H](C)NC[C@H]1C	2	0	x
Cc1noc(C)c1NC(=O)N(C)C[C@H]1OCCCC[C@@H](C)Oc2ccc(NS(=O)(=O)c3cccs3)cc2C(=O)N([C@H](C)CO)C[C@@H]1C	x	0	-5
C[C@@H]1CN([C@H](C)CO)C(=O)c2cc(C3=CCCC3)cnc2O[C@@H]1CN(C)C(=O)Nc1ccc(C(F)(F)F)cc1	7	0	33*
C[C@@H]1CCCCO[C@H](CN(C)Cc2ccncc2)[C@@H](C)CN([C@@H](C)CO)C(=O)c2cc(NC(=O)Nc3cccc4ccccc34)ccc2O1	x	0	4
CCCCn1c(=O)c(-c2ccccc2)c(O)c2ccccc21	120*	x	x
SMILES	Statin myotox sup	E-sel inducer	DENV2 CPE rescue
C[C@@H]1CN([C@@H](C)CO)C(=O)c2cc(NC(=O)CCC(F)(F)F)ccc2O[C@H]1CN(C)Cc1ccc(C(=O)O)cc1	6	x	11
Cc1cn(C2CC(O)C(O)C(CO)O2)c(=O)[nH]c1=O (configuration not stated)	x	0	-2
CCC(C)NC(=O)CN1C(=O)c2cccc3cccc1c23 (configuration not stated)	12	x	-2
Cc1noc(C)c1NC(=O)Nc1ccc2c(c1)C(=O)N([C@H](C)CO)C[C@@H](C)[C@H](CN(C)C)OCCCC[C@@H](C)O2	18	1	u
COc1cc(C(=O)NNc2nc3cc4c(cc3s2)OCO4)cc(OC)c1OC	-1	108*	-5
COc1ccc(S(=O)(=O)N2CC[C@H]3[C@H](CO)Nc4ccc(C#Cc5ccccc5OC)cc4[C@H]32)cc1	x	0	-8
CCOC(=O)c1c(C)sc2c1N(C(=O)CN(CC)CC)c1cc(Cl)ccc1S2	115*	x	x
Cc1noc(C)c1NC(=O)Nc1ccc2c(c1)C(=O)N([C@H](C)CO)C[C@H](C)[C@@H](CN(C)C(=O)Nc1ccccc1)OCCCC[C@H](C)O2	24	0	10
CO[C@@H]1CN(C)C(=O)c2cc(NC(=O)Nc3cc(F)ccc3F)ccc2OC[C@H](C)N(C(=O)c2cnccn2)C[C@H]1C	-7	0	10
C[C@@H]1CN([C@H](C)CO)C(=O)c2cc(NC(=O)Cn3cnnn3)ccc2O[C@@H]1CN(C)CC1CCCCC1	12	0	9
O=C(CCCN=C1NS(=O)(=O)c2ccccc21)OCC(=O)c1ccccc1	-1	x	-5
Cc1ccc2nc(-c3cccc(NC(=O)c4ccc5c(c4)OCCO5)c3)oc2c1	110*	x	x
Cc1cccc(C)c1NC(=O)/C(C#N)=C/c1cccs1	84*	x	x
C[C@@H]1CCCCO[C@@H](CN(C)Cc2ccncc2)[C@@H](C)CN([C@@H](C)CO)C(=O)c2cc(NS(=O)(=O)c3ccccc3)ccc2O1	x	x	0
CCS(=O)(=O)Nc1ccc2c(c1)C(=O)N(C)C[C@H](OC)[C@@H](C)CN(C(=O)COC)[C@H](C)CO2	15	0	82*
Cc1ccc(S(=O)(=O)N(C)C[C@@H]2OCCCC[C@H](C)Oc3ccc(NC(=O)C4CCCCC4)cc3C(=O)N([C@H](C)CO)C[C@@H]2C)cc1	-15	1	24*
COCCNC(=O)C1(C)CCN(C(=O)c2ccc3c(c2)C(C)(C)CCC3(C)C)C1 (configuration not stated)	-8	0	-3
COc1ccc(CNC(=O)C(OC(=O)c2nsc(Cl)c2Cl)C(C)C)cc1 (configuration not stated)	2	-5	-2
COCC(=O)N(C)C[C@H]1Oc2ncc(C#Cc3ccc(F)cc3)cc2C(=O)N([C@@H](C)CO)C[C@@H]1C	17	0	2
C[C@@H]1CN([C@H](C)CO)C(=O)c2cc(NC(=O)NC3CCCCC3)ccc2O[C@@H](C)CCCCO[C@H]1CN(C)C(=O)Nc1ccc2c(c1)OCO2	x	0	101*
CC1=NC(C)(C)Cc2c(C)cccc21	-3	72*	0
COCCN(C[C@@H]1[C@@H](c2ccccc2)[C@H](CO)N1C(C)=O)C(=O)c1ccncc1	3	0	24*
C[C@@H]1CN([C@H](C)CO)C(=O)c2cccc(NC(=O)c3ccncc3)c2O[C@H]1CN(C)Cc1ccc(C(=O)Nc2ccccc2N)cc1	x	5	13
O=C(C[C@@H]1CC[C@@H]2[C@H](COC[C@H](O)CN2C(=O)C2CC2)O1)NCc1ccccc1Cl	-6	0	7
